Measured values reported in ChEMBL document CHEMBL1139466, “Novel tetralone-derived retinoic acid metabolism blocking agents: synthesis and in vitro evaluation with liver microsomal and MCF-7 CYP26A1 cell assays” (J Med Chem, 2005).
Calls of active or inactive are those of the source. The rule behind the calls is not given here.

Key:
Cytochrome P450 26A1 = target: T1, Cytochrome P450 26A1 (Homo sapiens, UniProt O43174); assay: Inhibition of CYP26A1 in human MCF7 cells assessed as all-trans retinoic acid metabolism; type: ADME, cell-based
T1 sequence (O43174 whole entry): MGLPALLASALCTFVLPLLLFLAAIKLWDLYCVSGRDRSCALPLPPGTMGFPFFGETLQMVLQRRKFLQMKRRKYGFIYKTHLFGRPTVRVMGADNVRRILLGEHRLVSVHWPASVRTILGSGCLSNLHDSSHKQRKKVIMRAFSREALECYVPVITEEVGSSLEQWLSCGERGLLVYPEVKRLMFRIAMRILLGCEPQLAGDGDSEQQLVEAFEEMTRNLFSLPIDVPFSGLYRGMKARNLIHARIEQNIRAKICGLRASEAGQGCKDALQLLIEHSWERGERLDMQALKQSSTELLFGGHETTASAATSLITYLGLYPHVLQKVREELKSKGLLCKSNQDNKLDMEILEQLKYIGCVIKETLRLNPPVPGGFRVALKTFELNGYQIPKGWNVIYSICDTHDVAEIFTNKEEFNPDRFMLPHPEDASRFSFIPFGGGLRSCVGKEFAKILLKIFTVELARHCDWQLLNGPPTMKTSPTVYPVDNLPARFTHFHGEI
Procedure, shortened: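 Seeded 2.5 × 10^5 per well and allowed 24 h to adhere, then washed with PBS. Fresh medium with inhibitor in acetonitrile plus atRA (final 1 × 10^-7 M, 0.1 μCi [3H]-atRA), 9 h at 37 °C in the dark, duplicate. Stopped with 1% acetic acid. Metabolites separated by radio-HPLC on C18. IC50 is the average of two experiments.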

Liver microsomes = assay: Inhibition of all-trans retinoic acid metabolism in rat liver microsomes; type: functional, Microsome
Procedure, shortened: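 Rat liver microsomes incubated with [11,12-3H]-atRA (diluted in unlabeled atRA), inhibitor in acetonitrile, NADPH and 50 mM phosphate buffer pH 7.4, duplicate tubes, 30 min at 37 °C with shaking. Extract evaporated and metabolites resolved by C18 radio-HPLC (acetonitrile/1% ammonium acetate/acetic acid 75:25:0.1). IC50 is the average of two experiments.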

Compound	IC50 (Cytochrome P450 26A1)	IC50 (Liver microsomes)	Activity (Liver microsomes; Microsome)
COc1ccc2c(c1)CC/C(=C\c1cc(C(F)(F)F)ccc1C(F)(F)F)C2=O	50 µM	> 20 µM	
COc1ccc2c(c1)CCC(Cc1ccccc1C)C2=O (configuration not stated)	20 µM	1.8 µM	
COc1ccc2c(c1)CC/C(=C\c1ccc(O)cc1)C2=O	7 µM	> 20 µM	
Nc1ccc(CC2CCc3cc(O)ccc3C2=O)cc1 (single isomer, unassigned; (-))	39 µM	10.2 µM	
O=C1/C(=C/c2ccccc2Br)CCc2cc(O)ccc21	20 µM	2.4 µM	
O=C1/C(=C/c2ccccc2-c2ccccc2)CCc2cc(O)ccc21	20 µM	> 20 µM	
O=C1c2ccc(O)cc2CCC1Cc1ccccc1-c1ccccc1 (configuration not stated)	10 µM	0.5 µM	
O=C1/C(=C/c2ccc(-c3ccccc3)cc2)CCc2cc(O)ccc21	50 µM	> 20 µM	
CC(=O)N1CCN(c2ccc(OCC3COC(Cn4ccnc4)(c4ccc(Cl)cc4Cl)O3)cc2)CC1 (configuration not stated) [KETOCONAZOLE]		18 µM	
O=C1c2ccc(O)cc2CCC1Cc1ccc(O)cc1 (configuration not stated)	20 µM	1.5 µM	
O=C1/C(=C/c2ccc(O)cc2)CCc2cc(O)ccc21	9 µM	> 20 µM	
O=C1c2ccc(O)cc2CCC1Cc1ccc(-c2ccccc2)cc1 (configuration not stated)	10 µM	0.8 µM	
CN(C)c1ccc(/C=C2\CCc3cc(O)ccc3C2=O)cc1	50 µM	> 20 µM	
Nc1ccc(CC2CCc3cc(O)ccc3C2=O)cc1 (single isomer, unassigned; (+))	43 µM	17.6 µM	
COc1ccc2c(c1)CCC(Cc1ccc(O)cc1)C2=O (configuration not stated)	5 µM	0.4 µM	
CN(C)c1ccc(CC2CCc3cc(O)ccc3C2=O)cc1 (configuration not stated)	25 µM	1.2 µM	
COc1ccc2c(c1)CC/C(=C\c1ccccc1Br)C2=O	9 µM	> 20 µM	
Clc1cccc(C(c2ccc3[nH]cnc3c2)n2ccnc2)c1 (configuration not stated)			Active
CCC(CC)[C@H](c1ccc(Nc2nc3ccccc3s2)cc1)n1cncn1	0.005 µM	9 µM	
COc1ccc2c(c1)CCC(Cc1cc(C(F)(F)F)ccc1C(F)(F)F)C2=O (configuration not stated)	50 µM	18 µM	
COc1ccc2c(c1)CC/C(=C\c1ccccc1C)C2=O	20 µM	> 20 µM	
COc1ccc2c(c1)CCC(Cc1ccc(O)cc1)C2 (configuration not stated)	25 µM	2.2 µM	
